Source: PubChem BioAssay
PKD1 inh = inhibitors of human PKD1 kinase; PKD1 kinase fluorescence polarization assay; inhibition, % (no concentration beside the values); actives 0.056% (n = 200,000); in the data active = inhibition above about 50%
Target sequence (Q15139 whole entry, looked up): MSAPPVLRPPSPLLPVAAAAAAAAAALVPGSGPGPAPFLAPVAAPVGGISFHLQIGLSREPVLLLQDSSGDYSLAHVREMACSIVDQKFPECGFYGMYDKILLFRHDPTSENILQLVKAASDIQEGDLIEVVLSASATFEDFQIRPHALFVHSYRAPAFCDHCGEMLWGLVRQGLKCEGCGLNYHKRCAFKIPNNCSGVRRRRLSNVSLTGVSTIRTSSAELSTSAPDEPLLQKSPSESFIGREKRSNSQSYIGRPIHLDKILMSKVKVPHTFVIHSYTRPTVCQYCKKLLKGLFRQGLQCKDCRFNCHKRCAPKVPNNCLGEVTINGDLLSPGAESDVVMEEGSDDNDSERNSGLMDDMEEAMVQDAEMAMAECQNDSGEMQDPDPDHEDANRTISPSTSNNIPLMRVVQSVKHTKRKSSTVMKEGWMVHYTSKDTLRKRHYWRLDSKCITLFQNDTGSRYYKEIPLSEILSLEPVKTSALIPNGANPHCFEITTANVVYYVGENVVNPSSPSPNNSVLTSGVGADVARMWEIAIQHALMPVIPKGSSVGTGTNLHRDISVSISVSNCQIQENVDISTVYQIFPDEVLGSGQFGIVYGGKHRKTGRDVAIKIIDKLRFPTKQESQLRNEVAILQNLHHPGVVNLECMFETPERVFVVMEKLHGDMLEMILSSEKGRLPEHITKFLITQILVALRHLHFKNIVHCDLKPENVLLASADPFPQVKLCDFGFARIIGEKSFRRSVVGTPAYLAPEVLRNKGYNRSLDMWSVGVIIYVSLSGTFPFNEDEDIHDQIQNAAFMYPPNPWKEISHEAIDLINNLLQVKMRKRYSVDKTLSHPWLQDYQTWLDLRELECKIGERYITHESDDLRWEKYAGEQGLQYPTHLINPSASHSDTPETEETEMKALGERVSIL
m-calpain inh = calpain II (pig) inhibition | purified calpain II, fluorogenic peptide substrate, 30 min | inhibition, % at 16 µM | actives 0.37% (n = 220,000);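 active = inhibition above about 50%, limit read from the data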
Rad51 HR inh = blocks human Rad51 in homologous recombination; Q06609; hRad51 DNA strand exchange, fluorescence dequenching; inhibition, % at 10 µM; actives 0.085% (n = 200,000); AID 1385;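 active = inhibition above 40% at the single screening dose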;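 note: 0% = DMSO control wells and 100% = blanks with heterologous ssDNA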
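Test system – preformed human Rad51 ssDNA filaments · Reagent – Donor/quencher-labelled 47-bp dsDNA substrate · Incubation – 37 °C 15-min filament assembly, 30-min compound preincubation, 15-min exchange · Signal – FRET fluorescence dequenching, excitation 485 nm, emission 520 nm · Read-out – percent inhibition from fluorescence, normalised to plate control and blank means · Benchmarks – plate control and blank wells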
DTT redox prof = compounds producing H2O2 with reducing agent – biochemical, NIH compound library profiling, artefact control for MLSCN library redox annotation, primary screen; activation, % at 10 µM; actives 0.03% (n = 200,000); DTT-dependent redox cycling H2O2, phenol red/HRP absorbance; 100% = 100 µM peroxide control, 0% = buffer;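 active = activation of at least 50% relative to the plate's high and low controls in the primary single-dose screen; inactive = activation below 50%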;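 note: compound incubated with DTT at 0.8 mM final as the reducing agent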
Efa HMGR inh = inhibitors of class II HMG-CoA reductase from Enterococcus faecalis | purified E. faecalis HMGR, NADPH absorbance 340 nm kinetic | AID 1066 | inhibition, % at 10 µM | actives 0.41% (n = 190,000);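 active = inhibition above a set limit, the median over all tested compounds plus 3 SD, cut at about 9.5% in these data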;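 note: enzyme runs in reverse so mevalonate oxidation gives rising NADPH absorbance; 0% = complete reaction with DMSO and 100% = background rate lacking mevalonate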
Pf gamet viab = kills late stage P. falciparum gametocytes; AID 743093; actives 0.065% (n = 150,000); inhibition, % at 10.9 µM; P. falciparum stage V gametocytes, ATP luminescence, 24 h;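 active = inhibition above the mean plus 3 SD of compounds within the control limits, set per campaign, cut at about 38% in these data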;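 note: 0% = DMSO wells and 100% = medium only without gametocytes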
* hit, by the source's call. The list is not random: actives were taken first. Their share in the collection is about 0.81%.

`Cc1nc([N+](=O)[O-])c(Br)n1CC(=O)c1cccc([N+](=O)[O-])c1` gave PKD1 inh -6, m-calpain inh -6, Rad51 HR inh 14, DTT redox prof 4, Efa HMGR inh 16* and Pf gamet viab -16.
O=C(Cn1nnc(-c2ccccc2F)n1)NCc1ccco1 was read as PKD1 inh 8, m-calpain inh -42, Rad51 HR inh 44*, DTT redox prof -1, Efa HMGR inh -5 and Pf gamet viab 2.
`Cc1nc([N+](=O)[O-])c(Br)n1CC(=O)c1ccc(F)cc1` gave PKD1 inh 4, m-calpain inh 13, Rad51 HR inh 5, DTT redox prof 0, Efa HMGR inh -5 and Pf gamet viab -30.
For COc1ccc(-c2cn3cccnc3n2)cc1NC(=O)c1cc(OC)c(OC)c(OC)c1 the results were PKD1 inh 0, m-calpain inh inactive, Rad51 HR inh -11, DTT redox prof -1, Efa HMGR inh 9.6* and Pf gamet viab 1.
`O=C(O)Cn1cnc2scc(-c3cccs3)c2c1=O` gave PKD1 inh 2 and DTT redox prof 2.
`O=C(Cn1cc(C(=O)c2ccco2)c2ccccc21)Nc1ccccc1` gave PKD1 inh -4, m-calpain inh 61*, Rad51 HR inh 0, DTT redox prof 0 and Efa HMGR inh -6.
Screening O=C(Nc1ccc(Cl)c(Cl)c1)c1ccc(Cn2c(=O)[nH]c3ccsc3c2=O)cc1 returned PKD1 inh -5, m-calpain inh -32, Rad51 HR inh 1, DTT redox prof 1 and Efa HMGR inh 2.
`CN(c1ccccc1C(=O)NCc1ccccc1Cl)S(=O)(=O)c1ccccc1` gave Pf gamet viab 23.
Screening CC(NC(=O)CCc1nnc(-c2ccccc2)o1)c1ccccc1 (stereo unspecified) returned PKD1 inh -3, m-calpain inh -11, Rad51 HR inh 7, DTT redox prof 0, Efa HMGR inh 0 and Pf gamet viab 30.
O=C(Nc1ccc(Nc2ccncc2)cc1)c1ccc(Nc2ccnc3ccc([N+](=O)[O-])cc23)cc1 was read as m-calpain inh 51* and Rad51 HR inh 22.
`CCC(CO)NCc1sccc1C` (stereo unspecified) gave PKD1 inh 3, m-calpain inh -9, Rad51 HR inh 11, DTT redox prof 0, Efa HMGR inh 10* and Pf gamet viab 0.
For O=[N+]([O-])c1ccc(Nc2c3ccccc3nc3ccccc23)cc1 the results were PKD1 inh 67*, m-calpain inh -25, Rad51 HR inh -1, DTT redox prof -1, Efa HMGR inh -6 and Pf gamet viab -17.
Cc1ccc(CN(C)CC(=O)Nc2ccc3c(c2)CCC3)cc1 was read as PKD1 inh -2, m-calpain inh 34, Rad51 HR inh 13, DTT redox prof -1, Efa HMGR inh 14* and Pf gamet viab -8.
Screening COc1ccc(-c2oc(=O)c3cc(OC)c(OC)cc3c2C#C[C@]2(O)CC[C@H]3[C@@H]4CCc5cc(OC)ccc5[C@H]4CC[C@@]32C)cc1 returned Pf gamet viab 13.
COc1ccc(-c2csc(NC(C)c3nc4cc(Cl)c(Cl)cc4n3CCCO)n2)cc1 (stereo unspecified) was read as Rad51 HR inh 6 and Pf gamet viab 3.
`CCCCCCCNC1=CC(=O)CC(c2ccccc2)C1` (stereo unspecified) gave PKD1 inh -4, m-calpain inh 74*, Rad51 HR inh 3, DTT redox prof 0, Efa HMGR inh -1 and Pf gamet viab 5.
`COc1ccccc1-c1cc(C(F)(F)F)nc(S(=O)(=O)CCCC(=O)N2CCOCC2)n1` gave PKD1 inh -2, m-calpain inh -110, Rad51 HR inh 6, DTT redox prof 4, Efa HMGR inh 0 and Pf gamet viab 2.
Screening COc1ccccc1NC(=O)c1ccc(CN(c2cc(Cl)ccc2C)S(=O)(=O)c2ccccc2)cc1 returned PKD1 inh -1, m-calpain inh -177, Rad51 HR inh -5, DTT redox prof 1 and Efa HMGR inh -6.
`CSc1cccc(NC(=O)CSc2ccc(Cl)cc2)c1` gave PKD1 inh 1, m-calpain inh 51*, Rad51 HR inh 0, DTT redox prof 0 and Efa HMGR inh -2.
COc1cc(OC)c2c(C)cc(=O)oc2c1C(CCN1CCOCC1)c1ccc(N(C)C)cc1 (stereo unspecified) was read as m-calpain inh -9 and Rad51 HR inh 15.
Screening O=C(Nc1ccc(S(=O)(=O)N2CCCCCC2)cc1)c1ccc(Br)o1 returned PKD1 inh -13, m-calpain inh 55*, Rad51 HR inh -4, DTT redox prof 1, Efa HMGR inh -1 and Pf gamet viab -4.
O=C(O)CCC(=O)NNC(=O)c1cccs1 was read as PKD1 inh -1, m-calpain inh 0, Rad51 HR inh 5, DTT redox prof -1, Efa HMGR inh -4 and Pf gamet viab 16.
Screening Cc1noc(NS(=O)(=O)c2ccc(NC(=O)c3ccc(N4C(=O)c5ccccc5C4=O)cc3)cc2)c1C returned PKD1 inh 3, m-calpain inh 83*, Rad51 HR inh 0, DTT redox prof 0, Efa HMGR inh 9 and Pf gamet viab -18.
NC(=S)Nc1nccc(-c2cccs2)n1 was read as PKD1 inh -4, m-calpain inh -9, Rad51 HR inh 41*, DTT redox prof 0, Efa HMGR inh -7 and Pf gamet viab -7.
`Cc1oc(-c2ccccc2Cl)nc1CN1CCCCC1c1cccnc1` (stereo unspecified) gave PKD1 inh 8, m-calpain inh -54, Rad51 HR inh -2, DTT redox prof 0, Efa HMGR inh -2 and Pf gamet viab -43.
For c1ccc(-c2nnsc2-c2nc3ccccc3[nH]2)cc1 the results were PKD1 inh -8, m-calpain inh -172, Rad51 HR inh -1, DTT redox prof 1, Efa HMGR inh 12* and Pf gamet viab -18.
For CSc1nc2cc(Oc3cccc(Cl)c3Cl)c(Cl)cc2[nH]1 the results were m-calpain inh 61*, Rad51 HR inh 0 and Efa HMGR inh 0.
`O=[N+]([O-])c1cccc(-c2nnc3ccccn23)c1` gave m-calpain inh 26 and Rad51 HR inh -2.
`O=C1CC[C@@H](CN(Cc2ccccn2)Cc2nc(-c3ccc(C(F)(F)F)cc3)no2)N1` gave PKD1 inh 4, m-calpain inh -1, Rad51 HR inh -4, DTT redox prof 0, Efa HMGR inh -2 and Pf gamet viab -11.
O=C(Nc1ccccc1C(=O)O)c1cccc(NC(=O)c2ccc(Br)o2)c1 was read as PKD1 inh 1, m-calpain inh 51*, Rad51 HR inh -5, DTT redox prof 0 and Efa HMGR inh -5.
